Mdm2 MdmX PPI – inhibitors of human Mdm2-MdmX association, primary screen, cell-based, luminescence, split luciferase, SaOS-2, uHTS. Protein Mdm4 (Homo sapiens) + E3 ubiquitin-protein ligase Mdm2 (Homo sapiens), …. SaOS-2 split-luciferase Mdm2/MdmX complementation. inhibition, % at 8 µM. actives 3% (n = 330,000). AID 485346, 2010;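 active means inhibition of at least 50% at 8 µM in the primary screen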
Target sequence (O15151 whole entry, looked up): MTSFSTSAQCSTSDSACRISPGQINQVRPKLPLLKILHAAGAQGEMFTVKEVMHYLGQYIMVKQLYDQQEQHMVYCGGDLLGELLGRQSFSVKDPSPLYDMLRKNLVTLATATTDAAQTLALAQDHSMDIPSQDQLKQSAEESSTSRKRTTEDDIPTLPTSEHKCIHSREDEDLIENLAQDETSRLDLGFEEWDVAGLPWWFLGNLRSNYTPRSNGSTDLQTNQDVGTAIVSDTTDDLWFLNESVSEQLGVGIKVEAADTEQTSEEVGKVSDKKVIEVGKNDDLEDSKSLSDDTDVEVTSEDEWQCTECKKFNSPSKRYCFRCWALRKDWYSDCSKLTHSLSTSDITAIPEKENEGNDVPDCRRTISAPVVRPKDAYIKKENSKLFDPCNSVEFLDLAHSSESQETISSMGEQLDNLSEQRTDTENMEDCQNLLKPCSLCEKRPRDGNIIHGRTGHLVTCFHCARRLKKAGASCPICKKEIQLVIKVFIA
Target sequence (Q00987 whole entry, looked up): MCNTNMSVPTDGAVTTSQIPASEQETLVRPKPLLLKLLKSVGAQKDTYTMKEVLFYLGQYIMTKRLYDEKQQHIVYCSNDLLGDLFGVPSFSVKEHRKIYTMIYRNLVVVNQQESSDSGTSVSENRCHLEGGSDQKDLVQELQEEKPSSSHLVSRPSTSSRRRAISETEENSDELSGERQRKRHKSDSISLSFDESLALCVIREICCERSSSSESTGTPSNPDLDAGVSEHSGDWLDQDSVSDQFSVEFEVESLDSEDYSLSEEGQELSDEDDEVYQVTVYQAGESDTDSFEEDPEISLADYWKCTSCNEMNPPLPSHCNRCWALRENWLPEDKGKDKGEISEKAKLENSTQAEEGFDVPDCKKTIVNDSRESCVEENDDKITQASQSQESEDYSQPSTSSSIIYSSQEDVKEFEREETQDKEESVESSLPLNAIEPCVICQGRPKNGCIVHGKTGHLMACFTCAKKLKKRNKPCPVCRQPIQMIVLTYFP
B2AR ag – beta2AR agonists driving receptor internalization, primary screen, cell-based, FAP fluorogen, flow cytometry; Beta-2 adrenergic receptor (Homo sapiens), P07550; Am2.2-beta2AR cells; response, % (test concentration not listed); actives 0.43% (n = 340,000); AID 504454, 2011;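 active means response above a set limit, near 3 SD of response in nonfluorescent compounds, cut at about 42% in these data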
UPR CHOP act – activators of apoptotic CHOP UPR arm, primary screen, cell-based, CHO-CHOP luciferase reporter, luminescence, uHTS; UPR activation; percent of tunicamycin response over DMSO baseline; activation, % at 10 µM; actives 0.34% (n = 330,000);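 active means at 10 µM dose, activation of 40% or more, normalized to positive control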;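 further: 100% = tunicamycin at 10 µg/mL and 0% = DMSO alone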
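Assay system: CHO-CHOP cells, stable luciferase reporter of PERK-eIF2a-CHOP signalling / Buffer or medium: F12 plus 10% serum / Compound dosing: one dose, 10 µM in 0.5% DMSO / Times: 6 h compound treatment, 37 °C / Technique: luciferase luminescence / Read-out: % reporter activation, DMSO baseline versus tunicamycin full activation / Benchmarks: tunicamycin and DMSO controls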
Dynein transport – inhibitors of GR-EGFP nuclear translocation, primary screen, dynein cargo transport inhibitor project, imaging, high-content, 3617.4 mouse cells. test concentration mostly 20 µM; stimulated with dexamethasone, 1 µM; active compounds read low. AID 1381, 2008. z-score, hits read low. actives 0.47% (n = 220,000);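 active means plate z-score of nuclear minus cytoplasmic receptor signal below a set negative limit, without overly bright fluorescence or cell loss, cut at about -3.5 in these data, passing the limit was not always enough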;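 further: z-score of nuclear minus cytoplasmic ring GR-EGFP intensity difference per well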
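Buffer or medium: tetracycline-free induction medium containing charcoal-stripped FBS / Reagent: dexamethasone agonist, 1.0 µM final, for 30 min / Technique: automated 10x imaging of fixed Hoechst-stained cells / Times: induction 48 h, compound 1 h, agonist 30 min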
Mdm2 ligase inh – MDM2-luciferase reporter signal enhancers, primary screen, MDM2 E3 ligase inhibitor project, cell-based, luminescence, 1536-well. cell-based MDM2 ubiquitination luciferase reporter, 2 h; 0 = plate control, 100 = twice control, blank-subtracted. actives 0.11% (n = 210,000). signal enhancement, % at 5 µM. AID 1230, 2008. E3 ubiquitin-protein ligase Mdm2 (Homo sapiens), Q00987;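 active means signal enhancement of 30% or more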;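 further: luminescence tracks abundance of the self-degrading MDM2-luciferase fusion protein; higher signal means inhibition of MDM2 E3 ligase activity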
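Timing – 2 h compound exposure at 37 °C · Assay system – mammalian cells stably expressing self-ubiquitinating, self-degrading MDM2 E3–luciferase fusion · Amount – 2000 cells seeded into each well · Measure – % luminescence enhancement versus blank-corrected plate control mean · Measured by – SteadyLite luminescence, 15 min reagent step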
XBP1 UPR activ – activators of adaptive XBP1 UPR arm, primary screen, cell-based, CHO-XBP1 luciferase reporter, luminescence, uHTS; IRE1-XBP1 UPR activation; percent of tunicamycin response, DMSO as zero; activation, % at 20 µM; actives 0.33% (n = 330,000);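 active means versus positive control, 20 µM dose yields 30% or more activation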;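 further: 100% = tunicamycin at 10 µg/mL and 0% = DMSO only wells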
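Material: CHO cell line with stable XBP1 luciferase reporter; schedule: 16-18 h cell attachment at 37 °C, then 6 h compound exposure; signal: glow luminescence from Steady-Glo reagent; medium: serum-containing F12 medium, 10% FBS; benchmarks: tunicamycin 10 µg/mL and vehicle-only wells; read-out: percent activation relative to tunicamycin reference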
The depositor's hits bear a star; · = no result given. Most compounds without a hit are left out; they make up all but 3.7% or so of the library.

SMILES | Mdm2 MdmX PPI | B2AR ag | UPR CHOP act | Dynein transport | Mdm2 ligase inh | XBP1 UPR activ
O=c1oc2ccccc2c(O)c1/C=C1\C=Nc2ccccc21 | -9 | 48* | 1 | -0.37 | -9 | -3
Cc1oc2c(c1C(=O)c1ccc(Cl)cc1)C(=O)C(=O)c1ccccc1-2 | · | 63* | · | -1.9 | -4 | ·
O=S(=O)(/C=C/c1ccccc1)NCc1ccccc1Cl | -13 | 67* | 6 | -1.3 | -4 | 3
COc1ccccc1N(Cc1ccccc1)S(=O)(=O)c1cccc(C(=O)Nc2ccc(C(C)=O)cc2)c1 | 11 | 11 | 6 | 0.9 | -6 | 2
CCCCN(C(=O)c1oc2ccc(OCC)cc2c1C)c1c(N)n(CCCC)c(=O)[nH]c1=O | 16 | -18 | 0 | · | · | -5
CC(=O)c1sc(NC(=O)c2ccccc2)nc1-c1ccccc1 | -168 | -12 | 4 | 0.3 | -12 | 1
COc1ccc(/C=N\NC(=O)c2ccccc2[N+](=O)[O-])cc1COc1c(F)c(F)c(F)c(F)c1F | 24 | 53* | 3 | · | · | -6
CC(C)C[C@H]1CNC(=S)N1CC1CCCN1C[C@H](CC(C)C)N1C[C@H](CC(C)C)N(CCc2ccccc2)C1=S (stereo partly specified) | · | 4 | · | · | · | ·
O=C(C[n+]1ccccc1)N/N=C/c1ccc(Cl)c(Cl)c1 | 15 | 4 | 0 | · | · | 1
CCN(CC(=O)Nc1c(F)cccc1F)C(=O)C1CCN(C(=O)Nc2ccccc2)CC1 | -6 | -5 | 1 | · | · | 0
COc1cc2c(cc1OC)CN(C(=O)c1ccco1)CC2 | -26 | -13 | 2 | 1.8 | 35* | 7
CSc1nnc(-c2cccc(NC(=S)NN)c2)o1 | -6 | 74* | -1 | -0.7 | -8 | -2
COc1ccccc1-c1cc(C(F)(F)F)nc(S(=O)(=O)CCCC(=O)Nc2cccnc2Cl)n1 | · | 12 | · | -4.4* | 43* | ·
CC1(C)CC(=O)C2=C(C1)Nc1nc(SCCN3CCOCC3)[nH]c(=O)c1C2c1cccs1 (stereo unspecified) | 3 | 3 | 2 | 2.1 | 31* | -2
CCOC(=O)c1c(NC(=S)Nc2ccccc2)sc2c1CCN(CC)C2 | -9 | -14 | 1 | -0.47 | 51* | -3
CCCCCCCC/C=C\CCCCCCCC(=O)NCCc1ccc(O)c(O)c1 | 48 | 34 | 148* | · | · | 17
CC(=O)Nc1ccc(S(=O)(=O)N(C)CC(=O)OCC(=O)N2CCc3ccccc32)cc1 | -16 | 2 | 0 | -0.54 | 47* | -2
C[C@H](NC(=O)c1nc[nH]c1C(=O)N1CCN(c2ccccc2)CC1)C(=O)OCc1ccccc1 | -10 | 3 | 0 | · | · | -3
O=C1C(=C(I)I)c2ccccc2-c2ccccc21 | · | 76* | · | · | · | ·
COCCSc1nnc(NC(=O)CCS(=O)(=O)c2ccccc2)s1 | 31 | -4 | 2 | · | · | 2
CCCCN(Cc1ccco1)S(=O)(=O)c1ccc(-c2ccc(=O)[nH]n2)s1 | 24 | 8 | -2 | · | · | 3
CCOC(=O)/C=C(\C)Sc1cc(O)c2ccccc2c1O | · | 46* | · | 0.79 | -7 | ·
CCn1ncc(CN2CCC(C(=O)Nc3cccc(-c4cccc(F)c4)c3)CC2)c1C | 33 | -5 | 1 | · | · | -4
O=[N+]([O-])c1cccc(-c2noc(-c3cccs3)n2)c1 | -67 | -6 | 9 | 0.28 | -16 | 4
Cc1ccc(N2CC(C(=O)Nc3ccc4c(c3)OCO4)CC2=O)cc1C (stereo unspecified) | -35 | 2 | 4 | · | · | 4
SMILES | Mdm2 MdmX PPI | B2AR ag | UPR CHOP act | Dynein transport | Mdm2 ligase inh | XBP1 UPR activ
CC1CC(C)(C)Nc2ccc(OC(=O)c3ccco3)cc21 (stereo unspecified) | 32 | 7 | 0 | -2.8 | -13 | -14
CCOC(=O)c1nnc(-c2ccccc2)nc1NCc1ccc(Cl)cc1 | 17 | 1 | -2 | 0.19 | -9 | 2
OCCN1CCN(c2ncnc3c2sc2nc(N4CCOCC4)c4c(c23)CCC4)CC1 | 30 | 18 | -3 | 1.3 | -13 | 6
COc1ccc(CCNC(=O)CSc2nc(-c3ccco3)cc(C(F)(F)F)n2)cc1OC | -12 | -10 | -1 | -0.29 | -12 | -2
Cc1cccc(OCC(=O)NCc2ccccc2)c1 | 9 | -2 | -1 | · | · | -5
Cc1c(C)c2c(c(C)c1O)CCC(C)(C(=O)O)O2 (stereo unspecified) | -22 | 1 | -1 | · | · | -5
CCOC(=O)c1c(S(=O)(=O)Nc2ccc(C)cn2)c(C)n(C)c1C | -1 | -7 | 0 | · | · | -5
O=C1CCN(Cc2ccccc2)S(=O)(=O)c2ccccc21 | -5 | -13 | 0 | 0.52 | 40* | -1
CCn1c(O)c(N=NC(=O)c2ccc(CSc3nncn3C)cc2)c2ccccc21 | 27 | 53* | -1 | -0.24 | -2 | -1
Cn1cc([N+](=O)[O-])c(C(=O)Nc2ccc(-c3nc4ccccc4[nH]3)cc2)n1 | -29 | -9 | 5 | -0.64 | 1 | 4
COc1cc(NC(=O)COc2cc3oc(=O)cc(C)c3cc2Cl)cc(OC)c1OC | 19 | 46* | 1 | · | · | -5
CC(=O)c1cccc(NC(=O)CSc2nc3ccccc3c(=O)n2CCCN2CCOCC2)c1 | 0 | -1 | 0 | · | · | -2
O=C(COc1ccc2ccc(=O)oc2c1)Nc1cc([N+](=O)[O-])ccc1F | 18 | 60* | 2 | · | · | 0
O=c1cc(CN2CCN(Cc3ccccc3)CC2)c2ccc(O)c(O)c2o1 | 11 | 11 | 4 | · | · | 63*
